MLLE-PAM2 inh: inhibitors of PABP1 MLLE–PAM2 peptide binding, primary screen, biochemical, fluorescence polarization, FITC-PAM2, GST-MLLE; Polyadenylate-binding protein 1 (Homo sapiens), P11940; AID 588489, 2011; inhibition, % at 20 µM; 0.36% of 360,000 active; in the data active = inhibition above about 35%, passing the limit was not always enough;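 note: plate controls were DMSO wells with GST-MLLE for no effect and wells lacking GST-MLLE protein for full effect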
Target sequence (P11940 whole entry, looked up): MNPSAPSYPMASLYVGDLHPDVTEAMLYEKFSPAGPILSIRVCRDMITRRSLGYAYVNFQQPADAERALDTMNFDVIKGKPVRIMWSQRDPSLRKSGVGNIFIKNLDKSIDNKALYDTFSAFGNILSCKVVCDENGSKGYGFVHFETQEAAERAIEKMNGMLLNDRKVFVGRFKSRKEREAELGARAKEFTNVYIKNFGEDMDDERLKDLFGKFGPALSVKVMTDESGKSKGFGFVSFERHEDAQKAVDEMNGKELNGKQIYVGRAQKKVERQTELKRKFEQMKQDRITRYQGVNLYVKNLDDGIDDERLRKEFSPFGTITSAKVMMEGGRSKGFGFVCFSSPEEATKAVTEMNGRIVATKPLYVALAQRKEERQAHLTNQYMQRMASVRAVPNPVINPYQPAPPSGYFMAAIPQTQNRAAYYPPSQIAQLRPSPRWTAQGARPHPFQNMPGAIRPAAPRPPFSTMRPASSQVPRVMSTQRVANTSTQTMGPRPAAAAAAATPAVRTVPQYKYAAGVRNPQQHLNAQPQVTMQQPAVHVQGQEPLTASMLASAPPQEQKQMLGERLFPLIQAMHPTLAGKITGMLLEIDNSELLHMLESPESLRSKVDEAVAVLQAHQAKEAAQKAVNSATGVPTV
ZTA DNA inh: counter-screen for EBNA-1 inhibitors: inhibitors of Epstein-Barr virus ZTA; P03206; ZTA-DNA binding, fluorescence polarization; inhibition, % at 11 µM; 0.15% of 320,000 active; AID 2234; in the data active = inhibition above about 33%
eIF4H inh: human eIF4H binding inhibitors, primary screen, translation initiation inhibitor project, biochemical, uHTS, fluorescence polarization. Eukaryotic translation initiation factor 4H (Homo sapiens), Q15056. eIF4H fluorescence polarization binding assay. inhibition, % at 35 µM. 0.94% of 290,000 active;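 note: calls also rest on retests at 20 µM and on dose response follow-up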
HCV NS3 hel inh: inhibitors of HCV NS3 helicase, primary screen, biochemical, Cy5 molecular beacon fluorescence | 0.56% of 290,000 active | NS3 helicase DNA unwinding | AID 1800, 2009 | inhibition, % at 10.9 µM | Hepatitis C virus NS3 helicase;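 active = inhibition above the mean of all tested compounds plus 3 SD, set per campaign, cut at about 35% in these data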;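 note: 0% = DMSO wells and 100% = thioflavine S control wells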
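System: HCV NS3 helicase fragment; control set: DMSO and thioflavine S; technique: Cy5 fluorescence at 0 and 60 min, beacon hairpin quenching; reagent: beacon DNA duplex substrate plus ATP; replicates: singlicate; schedule: 1 h reaction at 25 °C, ATP-initiated; medium: MOPS buffer pH 6.5 with MgCl2, DTT, Tween20, BSA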
EBNA-1 inhibitor: EBNA-1 DNA-binding inhibitors, primary screen, biochemical, fluorescence polarization; AID 1950, 2009; inhibition, % at 14.8 µM; 0.34% of 300,000 active; in the data active = inhibition above about 28%
PABP polyA inh: PABP poly(A) RNA binding inhibitors, primary screen, biochemical, fluorescence polarization, uHTS; Polyadenylate-binding protein 1 (Homo sapiens), P11940; inhibition, % at 35 µM; 1% of 290,000 active;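 note: calls also rest on retests at 20 µM and on dose response follow-up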
NS3 hel confirm: HCV NS3 helicase inhibitors, retest, confirmation, biochemical, Cy5 molecular beacon fluorescence, triplicate | shares compounds with HCV NS3 hel inh | NS3 helicase DNA unwinding | inhibition, % at 10.9 µM | 31% of 1,600 active | AID 1943, 2009;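 active = inhibition above the mean of all tested compounds plus 3 SD, cutoff set per campaign, cut at about 36% in these data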
DNA FID counter: compounds displacing fluorescent DNA intercalator, artefact control for HCV NS3 helicase inhibitor project, biochemical, FID fluorescence, triplicate | shares compounds with HCV NS3 hel inh | DNA fluorescent intercalator displacement | inhibition, % at 7.9 µM | 4% of 1,600 active; in the data active = inhibition above about 37%;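 note: 0% = vehicle and 100% = reference compound; higher means more displacement of ethidium bromide from the DNA hairpin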
FID counter DR: compounds displacing fluorescent intercalator from DNA, dose response, counter-screen for HCV NS3 helicase inhibitor project, biochemical, fluorescence. shares compounds with HCV NS3 hel inh. fluorescent intercalator displacement from DNA. IC50, µM. 120 tested, under 10 active. AID 2172, 2009
* marks the source's active call; other numbers are inactive results; i = inactive; ? = inconclusive; . = no result shown; + = active, no number. Shown are actives, neighbours in structure and some others; about 2.1% of the full set was active somewhere. Unless noted, the rule behind the calls is not given here.

SMILES	MLLE-PAM2 inh	ZTA DNA inh	eIF4H inh	HCV NS3 hel inh	EBNA-1 inhibitor	PABP polyA inh	NS3 hel confirm	DNA FID counter	others
O=[N+]([O-])c1cc2oc3c(c2c(C=NCc2ccccc2)c1O)CCCC3	-106	3	76*	51*	7	+	75*	69*
O=c1oc(-c2cccnc2)nc2ccccc12	-2	-3	5	4	0	-6	.	.
N#CCSc1nnc(-c2cnccn2)n1Cc1ccccc1	-22	13	4	-2	-9	6	.	.
CCOC(=O)C1=C(c2ccccc2)OC(N)=C(C#N)C1c1cccnc1 (configuration not stated)	-1	13	-12	-8	8	-5	.	.
COc1cc(OC)c(-c2c3cc(O)c(=O)cc-3oc3cc(O)c(O)cc23)cc1OC	i	19	?	51*	5	6	86*	-167
CCOC(=O)/C=C/C(=O)OCc1csc(CC(=O)Nc2ccccc2C)n1	-12	-11	0	38*	-8	3	-19	-25
Cc1cc(C)c(C(=O)CSc2nnc(-c3ccccc3Br)o2)cc1C	-60	.	-3	39*	.	-6	0	3
CC1=CC(C)(C)Nc2ccc(OC(=O)CN3C(=O)c4cccc5cccc(c45)C3=O)cc21	7	-6	16	39*	-11	23	-14	1
COc1ccc(CNCc2cc3c(cc2[N+](=O)[O-])OCO3)cc1	6	3	46	40*	4	36	-13	11
Cc1ccc(NC(=O)CSCC(=O)OC(C)C(=O)Nc2ccc(S(N)(=O)=O)cc2)c(C)c1 (configuration not stated)	0	-14	.	.	-8	.	.	.
COc1cc(/C=N/NC(=O)c2nonc2N)cc(OC)c1OC	4	13	-17	39*	10	12	-2	7
Cc1ccc(N=C2NC(=O)/C(=C/C=C/c3ccco3)S2)cc1	-39	-4	76*	114*	2	22*	9	3
Cc1ccc(S(=O)(=O)Nc2nc3ccccc3nc2NCc2ccco2)cc1	65	7	122	36*	-7	118	40*	-1
CC(CCc1ccccc1)NC(=O)CCc1cn(C)c2ccccc12 (configuration not stated)	-4	0	-1	-4	-7	-5	.	.
O=C(O)CC(C(=O)O)N1C(=O)/C(=C/C=C/c2ccco2)SC1=S (configuration not stated)	7	92*	100*	74*	36*	91*	87*	-3
COc1ccc(-n2nc3c(=O)[nH][nH]c3cc2=O)cc1	3	-2	90	17	1	-10	.	.
COc1ccc(NC(=O)c2c[nH]n3c(=O)cc(C4CCN(C(=O)OC(C)(C)C)CC4)nc23)cc1Cl	8	-6	3	36*	0	-10	52*	-28
CC(C)(C)C(=O)C[n+]1ccc(C(N)=O)cc1	17	-26	-3	47*	-11	-5	-1	2
CCN(CC)CC(O)c1cccn1-c1ccc(CNC(=O)NC(C)C)cc1 (configuration not stated)	7	-15	2	39*	-1	-9	-16	0
O=C(C1CCC1)N1CCN(S(=O)(=O)c2ccc(F)cc2)CC1	-108	3	.	.	-7	.	.	.
O=C(O)CCCn1cc(NC(=O)COc2cc(F)ccc2[N+](=O)[O-])cn1	-10	2	-11	-6	-19	5	.	.
Cc1ccc(/C=C(\NC(=O)c2ccccc2)C(=O)OCc2ccccc2)cc1	-2	-16	-14	-1	-8	-6	.	.
CCc1ccc(/C=C2\CN(CC)Cc3c2nc2ccccc2c3C(=O)O)cc1	18	15	?	-35	10	?	.	.
Cc1ccccc1NC(=S)NC(=O)/C=C/c1ccco1	13	-3	22	6	14	8	.	.
CCCCNC(=O)C1(O)c2cc(Br)ccc2NC(=O)N1c1cccc(OC)c1 (configuration not stated)	-3	-4	-3	2	-8	-9	.	.
SMILES	MLLE-PAM2 inh	ZTA DNA inh	eIF4H inh	HCV NS3 hel inh	EBNA-1 inhibitor	PABP polyA inh	NS3 hel confirm	DNA FID counter	others
C#CCOCCOCCOCCNc1nc(N2CCOCC2)nc(N2CCN(C(=O)CCCCCCCCCCNC(=O)[C@@H](CCSC)n3cc(CCO)nn3)CC2)n1	12	-20	.	.	-2	.	.	.
CCCNC(=O)COC(=O)c1ccc(S(=O)(=O)N2CCCC2)cc1	-34	15	23	50*	1	4	-10	-4
COc1ccccc1CNC(=O)COC(=O)c1ncc(Cl)c(Cl)c1Cl	-5	-3	.	.	1	.	.	.
COc1ccccc1OCC(=O)N/N=C/C=C/c1ccc([N+](=O)[O-])o1	1	17	?	46*	9	14	2	-1
COC(=O)C1=CO[C@@H](O[C@@H]2OC(CO)[C@@H](O)[C@@H](O)[C@@H]2O)C2C1CC[C@]2(C)O (some centres not stated)	-1	9	.	.	-2	.	.	.
O=C(CSc1nnc(-c2ccco2)o1)c1ccccc1	15	-2	14	6	4	0	.	.
Cc1ccc(-c2cc(C(=O)O)c3cc(Br)ccc3n2)o1	30	16	18	38*	6	10	79*	8
O=C(CSc1nc2ccccc2s1)NC1CCS(=O)(=O)C1 (configuration not stated)	31	-3	-4	6	-1	-13	.	.
O=C(NCCOc1ccccc1F)c1ccc2c(=O)n3c(nc2c1)CCC3	-12	8	.	.	.	.	.	.
O=[N+]([O-])c1cc(/C=N/N2CCCCC2)ccc1Cl	-10	8	-8	20	-4	-14	.	.
Cc1cccc(NC(=O)c2ccccc2OCC(=O)N2CCCC2)c1C	.	-19	-2	40*	-6	-6	8	-4
CN=c1scc(-c2ccc(F)cc2)n1/N=C/c1ccc(O)c(O)c1	-40	.	4	45*	.	5	-21	8

High-throughput results from PubChem.
